# CHO parental Ca: counter-screen for OX1R antagonists: effect in parental CHO cells. parental CHO-K1, ATP-induced calcium, Fluo-8 fluorescence. inhibition, % at 5.6 µM. 330,000 compounds, 0.63% hits;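 active means inhibition above that plate's mean sample inhibition plus 3 SD, cut at about 26% in these data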
#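 Test system: untransfected parental CHO cell line. Compound: one dose, 5.6 µM nominal. Detection: intracellular calcium via Fluo-8 no-wash fluorescent dye. Measure: % inhibition. Benchmarks: ATP-challenged DMSO wells low, unchallenged DMSO wells high.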
# TAAR1 agonist: human TAAR1 agonism; activation, % at 3 µM; 360,000 compounds, 0.99% hits; CHO RD-HGA16 TAAR1, Fluo-8 calcium fluorescence; vehicle wells 0%, saturating PEA agonist 100%; Q96RJ0;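 active means activation above the mean activation of all test compounds in the run plus 3 SD, cut at about 38% in these data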
#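 test system = CHO RD-HGA16 cells carrying human TAAR1 plus Gα16 | schedule = 17-24 h seeding, 75 min 37 °C dye, 30 min RT | compound dosing = 3 µM single concentration | control set = DMSO and PEA EC100 | replicates = n 1 | signal = Fluo-8 fluorescence, 5 s baseline then 140 s kinetic read | measure = percent activation vs PEA EC100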
# OX1R antag-1: antagonists of human orexin 1 receptor (OX1R); O43613; OX1R-expressing cells, FRET antagonist read-out; inhibition, % at 6.6 µM; 330,000 compounds, 1.8% hits; in the data active means inhibition mostly above about 38%, no sharp cut-off; inactive means mostly below about 40%
# Target sequence (O43613 whole entry, looked up): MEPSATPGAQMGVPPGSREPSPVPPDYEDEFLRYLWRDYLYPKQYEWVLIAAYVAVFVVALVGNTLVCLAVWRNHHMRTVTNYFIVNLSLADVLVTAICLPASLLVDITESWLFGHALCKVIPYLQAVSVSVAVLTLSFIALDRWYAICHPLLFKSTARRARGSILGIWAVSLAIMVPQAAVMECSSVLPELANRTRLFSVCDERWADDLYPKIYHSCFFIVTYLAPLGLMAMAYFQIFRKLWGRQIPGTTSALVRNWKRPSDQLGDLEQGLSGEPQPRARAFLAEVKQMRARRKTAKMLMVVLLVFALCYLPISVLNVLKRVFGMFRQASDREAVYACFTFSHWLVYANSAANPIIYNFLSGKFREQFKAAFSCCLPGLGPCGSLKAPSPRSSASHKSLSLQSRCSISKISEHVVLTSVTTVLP
# OX1R antag-2: antagonists of human orexin 1 receptor. CHO/OX1R cells, Fluo-8 calcium fluorescence, orexin A. inhibition, % at 5 µM. O43613. 330,000 compounds, 0.43% hits;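 active means inhibition above its plate's threshold, mean inhibition of all tested compounds on the plate plus 3 SD, cut at about 37% in these data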
# TAAR1 antagonist: antagonists of human TAAR1; inhibition, % at 3 µM; 360,000 compounds, 1.5% hits; CHO RD-HGA16 TAAR1, Fluo-8 calcium fluorescence, antagonist;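 active means inhibition above a per-plate cutoff, the mean inhibition of test compounds on that plate plus 3 SD, cut at about 49% in these data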
#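 Material: CHO RD-HGA16 cells bearing hTAAR1; compound dosing: one-point dosing, 3 µM nominal final; schedule: dye loading 75 min at 37 °C, then 30 min room temperature; measured by: calcium fluorescence with Fluo-8; control set: vehicle and agonist controls; replication: n of 1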
# GPR7 antag: antagonists of human GPR7 (neuropeptides B/W receptor 1). P48145. inhibition, % at 4.4 µM. 290,000 compounds, 1.1% hits. AID 1861. GPR7-expressing cells, fluorescence antagonist assay; in the data active means inhibition above about 16%, passing the limit was not always enough;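 further: cells stimulated with the agonist NPW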
# Target sequence (P48145 whole entry, looked up): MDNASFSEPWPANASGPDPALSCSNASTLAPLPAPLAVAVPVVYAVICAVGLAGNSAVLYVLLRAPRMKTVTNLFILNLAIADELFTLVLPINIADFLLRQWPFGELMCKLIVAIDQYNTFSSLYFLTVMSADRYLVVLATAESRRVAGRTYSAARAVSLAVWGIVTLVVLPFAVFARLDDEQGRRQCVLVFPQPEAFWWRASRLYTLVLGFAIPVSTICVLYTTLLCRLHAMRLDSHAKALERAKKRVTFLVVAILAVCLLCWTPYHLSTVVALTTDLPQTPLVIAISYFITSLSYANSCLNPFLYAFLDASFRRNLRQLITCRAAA
# TAAR1 ag conf: confirmation of human TAAR1 agonists; shares compounds with TAAR1 agonist; CHO RD-HGA16 TAAR1, Fluo-8 calcium fluorescence; scaled: DMSO 0%, maximal phenethylamine 100%; activation, % at 3 µM; 2,400 compounds, 82% hits; AID 651783;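 active means activation above a cutoff set at the run's mean compound activation plus 3 SD, cut at about 39% in these data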
# Ga16 ag counter: counter-screen for TAAR1 agonists: nonselective agonists in parental cells | CHO-Ga16 parental, Fluo-8 calcium fluorescence; normalized to maximal ATP response, DMSO zero | shares compounds with TAAR1 agonist | 2,400 compounds, 50% hits | activation, % at 3 µM;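 active means activation above the run cutoff, the mean activation over all tested wells plus 3 SD, cut at about 12% in these data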
# TAAR1 desensitize: counter-screen for human TAAR1 agonists: agonists that desensitize TAAR1. shares compounds with TAAR1 agonist. CHO RD-HGA16 hTAAR1, Fluo-8 calcium, beta-PEA response inhibition. inhibition, % at 3 µM. 2,400 compounds, 46% hits. AID 651951;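 active means inhibition above the run cutoff, the mean inhibition of all test compounds plus 3 SD, cut at about 49% in these data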;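 further: beta-PEA stimulus applied at its EC80; loss of beta-PEA calcium signal after compound pretreatment read as receptor desensitization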
# Ga16 nonsel ant: nonselective Ga16 antagonist in TAAR1 agonist counter-screen; shares compounds with TAAR1 agonist; AID 651952; inhibition, % at 3 µM; 2,400 compounds, 39% hits; CHO-Ga16 ATP-induced calcium, Fluo-8 fluorescence;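 active means inhibition above the plate's mean compound inhibition plus 3 SD, computed per plate, cut at about 22% in these data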
# A number is an active result; - = inactive; . = no result shown. Most compounds without a hit are left out; they make up all but 4.5% or so of the library.
SMILES,CHO parental Ca,TAAR1 agonist,OX1R antag-1,OX1R antag-2,TAAR1 antagonist,GPR7 antag,TAAR1 ag conf,Ga16 ag counter,TAAR1 desensitize,Ga16 nonsel ant
CCOC(=O)C1=C(N)n2c(s/c(=C/c3ccco3)c2=O)=C(C(=O)OC)C1c1ccco1 (stereo not drawn),-,68.5,-,-,-,-,72.5,29.6,51.4,39.7
Cc1ccc(Nc2nc3nonc3[nH]c2=O)cc1Cl,-,-,-,-,-,-,.,.,.,.
O=C(NNc1ccccc1[N+](=O)[O-])Nc1ccccc1,-,.,-,-,.,-,.,.,.,.
CN1C(C(=O)NCCc2cccs2)CC2Cn3c(nc4cc(Cl)c(Cl)cc43)C21 (stereo not drawn),-,68.6,-,-,-,.,82.8,-,-,-
CC(C)N(C)CCOC(=O)/C=C/c1ccccc1,-,73,-,-,54,-,-,-,-,-
CC(CNC(=O)[C@@H](Cc1ccccc1)NC(=O)[C@H]1O[C@@H](n2cnc3c(=O)[nH]c(N)nc32)[C@H](O)[C@@H]1O)c1ccccc1 (stereo partly drawn),.,.,.,.,.,.,.,-,.,-
O=C(NCCc1ccccc1Cl)[C@@H]1CCCN1C(=O)[C@@H](NC(=O)N1CCOCC1)C1CCCCC1,.,57,.,.,-,.,74,-,80,-
COc1ccc(C(=O)NCc2nnc(SCC(=O)c3ccc(F)cc3)n2C)cc1OC,-,-,-,-,-,.,.,.,.,.
CCOC(=O)C(C(=O)OCC)c1cc(Br)c2noc3c2c1C(=O)c1ccccc1-3,39,59,-,-,73,-,66,62,87,85
O=C(NC1CCCCC1)C(=S)NCCc1ccccc1,-,58.1,-,-,-,-,75.7,-,62.1,-
CCCCOC(=O)NC(NCC(O)c1ccccc1)(C(F)(F)F)C(F)(F)F (stereo not drawn),-,-,-,-,-,-,.,.,.,.
CC(=O)N1N=C(c2cccc([N+](=O)[O-])c2)OC1(C)c1cccs1 (stereo not drawn),-,58,-,-,54,-,-,-,-,-
O=S(=O)(c1ccccc1)N1CCN(S(=O)(=O)c2ccccc2)c2ccccc21,.,-,.,.,-,.,.,.,.,.
CCCN(C(=O)CSCc1ccc(C)cc1)c1c(N)n(Cc2ccccc2)c(=O)[nH]c1=O,.,-,.,.,-,.,.,.,.,.
C/C(=N\NC(=O)c1nnn(-c2nonc2N)c1-c1cccs1)c1ccc(O)cc1,-,-,-,-,-,-,.,.,.,.
COc1ccc(OC)c(C(c2nnnn2C2CCCC2)N2CCc3ccccc3C2)c1 (stereo not drawn),-,-,-,-,-,-,.,.,.,.
O=C(Cn1cnc([N+](=O)[O-])c1)NCCc1ccccc1,-,.,-,-,.,-,.,-,.,-
CC(C)(C)n1nc(C2CC2)c(Br)c1NC(=O)c1ccccc1Cl,.,-,.,.,-,.,.,.,.,.
Cc1cccc(OCC(=O)NNC(=O)c2cc3ccccc3oc2=O)c1,-,64,73,-,-,-,84,18,-,-
O=C(CCCc1ccccc1)Nc1cccc2c1CCCC2,-,55,-,-,71,-,-,-,-,-
COCC(C)N1C(=O)Cc2c1nc(N)c1c(N)nc(N3CCN(c4ccccc4F)CC3)c(C#N)c21 (stereo not drawn),-,52,-,-,49,-,49,25,63,45
CN(CCc1ccccc1)C(C(=O)Nc1ccc2c(c1)OCCO2)c1ccnc2ccccc12 (stereo not drawn),.,61,.,.,53,.,78,-,-,-
O=C(CN(Cc1ccccc1)C(=O)c1csnn1)NCCc1ccccc1,-,75,-,-,-,-,68,-,-,-
COc1ccc(C(=O)NC(=S)NNC(=O)COc2ccccc2)cc1,-,46,-,-,-,-,66,52,-,23
CC(C)(C)CN1CCNC(=O)C1CC(=O)N1CCOc2ccccc2C1 (stereo not drawn),-,59.3,-,-,-,-,54.1,-,-,-
SMILES,CHO parental Ca,TAAR1 agonist,OX1R antag-1,OX1R antag-2,TAAR1 antagonist,GPR7 antag,TAAR1 ag conf,Ga16 ag counter,TAAR1 desensitize,Ga16 nonsel ant
O=C(CCCN=C1NS(=O)(=O)c2ccccc21)OCC(=O)c1ccc(F)cc1,-,67,-,-,-,.,86,33,-,30
COc1cc(C=NN=c2sc3ccccc3n2C)ccc1OCCO,.,-,.,.,-,.,.,.,.,.
COC(=O)[C@@]1(Cc2ccc(F)cc2)[C@H]2c3cc(C(=O)N4CCCC4)n(CC4CC4)c3C[C@H]2CN1C(=O)c1ccccc1,.,69.8,.,.,-,.,76.3,38.3,52.5,32.4
Cc1cccnc1C1=NOC(Cc2ccccc2)C(=O)N1Cc1ccccc1F (stereo not drawn),.,-,.,.,-,.,.,.,.,.
CCNC(=O)c1ccccc1SCc1ccccc1,-,-,-,-,-,-,.,.,.,.
O=C(NCCc1ccccc1)c1cnc2n(c1=O)CCS2,-,.,-,-,.,-,.,-,.,-
CCc1c(Cc2ccccc2)ncn1CCc1ccccc1OC,.,52,.,.,-,.,75,-,-,-
CCCCCCCCN1C(=O)[C@@H](CC(=O)NCc2cccc(C(F)(F)F)c2)C[C@@]2(C(=O)OC)C1=C[C@H](C1CCCC1)O[C@@H]2C,.,-,.,.,-,.,.,.,.,.
CCOc1ccc(N(C(C)C(=O)Nc2cccnc2)S(C)(=O)=O)cc1 (stereo not drawn),-,-,-,-,-,-,.,.,.,.
COc1cccc(NC(=O)C(C)OC(=O)CCCNC(=O)c2ccc(Cl)cc2)c1 (stereo not drawn),-,-,-,-,-,-,.,.,.,.
C[C@H]1CN[C@H](CCO)/C1=C\c1ccccc1,.,46.6,.,.,-,.,61.2,-,-,-
CC(=O)c1cccc([N+](=O)[O-])c1,-,-,-,-,-,.,.,.,.,.
Cc1cccc(CS(=O)(=O)Cc2ccc(C(=O)NCCc3ccccc3)o2)c1,-,48,-,-,-,-,-,-,-,-
OC(CNCCc1ccccc1)c1ccccc1 (stereo not drawn),-,53,-,-,-,-,-,-,-,-
